B1: tRNA (parent)
chain: GUUCCGUUGGCGUAAUGGUAACGCGUCUCCCUCCUAAGGAGAAGACUGCGGGUUCGAGUCCCGUACGGAACG

This sample holds only a part of the variants without activity.

For 167 variants, yeast fitness results are on record in the RNAGym collection of RNA variant scans (doi:10.1126/science.aae0568).

The variants in this data set derive from B1. Kind of data set: yeast fitness relative to wild type (ratio to wild type); higher = fitter; tRNA-Arg(CCU), competitive growth, 37 C, YPD. The procedure, abridged:
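Gene amplicons from the start population and from each of six end populations were read by 100-nucleotide paired-end sequencing. Those end populations came from pooled Saccharomyces cerevisiae strains carrying tRNA-Arg(CCU) gene variants at the native locus, competed in YPD at 37°C for 24 hours. Fitness relative to wild type was worked out from changes in genotype frequencies. Genotypes needed ≥ 100 starting reads, and estimates < 0.5 were set to 0.5.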
Consider C11G C27G A70G, for which the yeast fitness was not above 0.5.

Take C11G A21G A40G A69U: the yeast fitness was not above 0.5.

Turning to C11G C34A A45G U54A, the yeast fitness was not above 0.5.

Regarding C11G A57U, the yeast fitness is not above 0.5.

As for C11G A57G, the yeast fitness is 0.624.

Turning to C11A G23A C30U C31G, the yeast fitness is not above 0.5.

In the case of C11G A14G A15U G23C G68C, the yeast fitness is not above 0.5.

As for C11G C24U C34A A37C C55G, the yeast fitness amounted to 0.526.

On to C11G C31G C34U A40C, for which the yeast fitness was not above 0.5.

C11G C27A C31A: the yeast fitness was not above 0.5.

For C11G A21U G39C G44A U47A, the yeast fitness was not above 0.5.

As for C11G A15U C24G A40G C62U A70C, the yeast fitness is 0.614.

Consider C11A G41A G67U G68C, for which the yeast fitness was found to be 0.567.

On to C11G C49G C60A A70U, for which the yeast fitness is not above 0.5.

C11G A14C A15C A40C A70C: the yeast fitness was not above 0.5.

Take C11G A15U G38A C46G G56C: the yeast fitness was not above 0.5.

For C11G C30U A37C C46U A57C, the yeast fitness is not above 0.5.

For the variant C11G G12A C31G U59G A65G, the yeast fitness is not above 0.5.

With C11G C24G G51C, the yeast fitness turned out to be 0.611.

As to C11G C29G U35C A45U, the yeast fitness was not above 0.5.

In the case of C11A U16C A21G G68A, the yeast fitness is not above 0.5.

Turning to C11A U16C C33U A37C, the yeast fitness is not above 0.5.

In the case of C11A G23C U32G C34A, the yeast fitness is not above 0.5.

On to C11G A20G C33U A37U, for which the yeast fitness was not above 0.5.

In the case of C11G A15G C33G A37G U54A, the yeast fitness is not above 0.5.

As to C11A G18A C46U, the yeast fitness was 0.61.

As to C11G C33G, the yeast fitness was not above 0.5.

Consider C11A G25A C46G A57U, for which the yeast fitness is not above 0.5.

As to C11G C22A C31A C61A, the yeast fitness was not above 0.5.

For the variant C11A U13A A20U C29G A36G C46U G58A, the yeast fitness is not above 0.5.

For the variant C11G A21G A40G G58A C62G, the yeast fitness is not above 0.5.

For C11G G12C C60G, the yeast fitness is not above 0.5.

Consider C11G A14U G17A A36G G41A C55G C61A, for which the yeast fitness is not above 0.5.

On to C11G C34G G48A, for which the yeast fitness is not above 0.5.

As for C11G C49A A57U U64A G67U, the yeast fitness was not above 0.5.

C11G C24U C62U G68C: the yeast fitness is not above 0.5.

Regarding C11A U13C C27A, the yeast fitness is not above 0.5.

In the case of C11G A15U A36U, the yeast fitness is not above 0.5.

As to C11G A40U C62A, the yeast fitness is not above 0.5.

Turning to C11G C24A C66G, the yeast fitness is not above 0.5.

Turning to C11G A42U C49U C62U, the yeast fitness is not above 0.5.

Regarding C11A G41A A45U C55A, the yeast fitness is not above 0.5.

Regarding C11G C30G C31G U32A C66U, the yeast fitness was found to be 0.551.

Regarding C11A U64A, the yeast fitness was found to be 0.635.

Consider C11G A45C A65C, for which the yeast fitness was not above 0.5.

Take C11G C31G: the yeast fitness worked out at 0.555.

Consider C11G C31A, for which the yeast fitness came out at 0.508.

Consider C11G A15C G50C, for which the yeast fitness was not above 0.5.

For C11A G38A U53A, the yeast fitness was determined as 0.543.

For the variant C11G A42G A45U U64C A70C, the yeast fitness stood at 0.527.

For the variant C11G C27A A36G G38A A65C, the yeast fitness is not above 0.5.

As to C11A U26G, the yeast fitness was found to be 0.599.

Regarding C11G A14U C24A C61A, the yeast fitness was not above 0.5.

Turning to C11G C30G C31G U32A G56A, the yeast fitness is not above 0.5.

For C11A G18A G67A, the yeast fitness is not above 0.5.

As for C11G A14G, the yeast fitness is 0.529.

For the variant C11G A15U C22U U32C A42G, the yeast fitness is not above 0.5.

On to C11A U19G A36G C49U U54C A69C, for which the yeast fitness was not above 0.5.

Consider C11A U26G G44A G52A, for which the yeast fitness was 0.55.

For the variant C11G A36C G68C, the yeast fitness is not above 0.5.

For the variant C11G C34A A36U G48A G52C C60A, the yeast fitness came out at 0.646.

Turning to C11A U13A, the yeast fitness came out at 0.603.

C11A G23U A36U: the yeast fitness is not above 0.5.

Consider C11G C30U G67C, for which the yeast fitness is not above 0.5.

As for C11A U13G G51A, the yeast fitness was not above 0.5.

As to C11G C49U G68U, the yeast fitness was not above 0.5.

Turning to C11G A15C C30U U53A C61G, the yeast fitness is not above 0.5.

With C11G C29A U35C A43C, the yeast fitness is not above 0.5.

As for C11G A36C C46U, the yeast fitness is not above 0.5.

For the variant C11G C24G A57G, the yeast fitness was not above 0.5.

For C11A U35G, the yeast fitness turned out to be 0.514.

C11G C62A A70C: the yeast fitness turned out to be 0.563.

In the case of C11G C27U C60A, the yeast fitness is 0.535.

For C11G C27U C34U, the yeast fitness was not above 0.5.

For the variant C11A U47C G51C, the yeast fitness was not above 0.5.

Regarding C11G C31G A42U A65C, the yeast fitness came out at 0.602.

Turning to C11G G12C A40G U47C G50C, the yeast fitness is 0.897.

In the case of C11A G17C A43G, the yeast fitness was not above 0.5.

Consider C11G C24G C62U, for which the yeast fitness stood at 0.528.

For the variant C11G A14U C34A A57G, the yeast fitness was determined as 0.642.

Take C11G A14G A37G G44A: the yeast fitness was not above 0.5.

For the variant C11G C27G, the yeast fitness was not above 0.5.

As for C11G C24G G67C, the yeast fitness worked out at 0.566.

In the case of C11G C29U A69U, the yeast fitness came to 0.543.

Take C11G C62G: the yeast fitness worked out at 0.642.

For C11A G39A C61U C62A, the yeast fitness turned out to be 0.624.

Consider C11G A14U A36U G38C C55U G56C, for which the yeast fitness is not above 0.5.

Take C11G C24U A57G G68C: the yeast fitness is not above 0.5.

With C11G A15G C22A U26A C55G, the yeast fitness is not above 0.5.

For the variant C11G C33G A69U, the yeast fitness was not above 0.5.

Regarding C11A G23A U32C U47C, the yeast fitness is not above 0.5.

For C11G C60G, the yeast fitness is 0.713.

Turning to C11A G48A, the yeast fitness was found to be 0.642.

With C11G C31G C55G C60A, the yeast fitness was not above 0.5.

For the variant C11G C49A, the yeast fitness turned out to be 0.522.

For the variant C11G C49U, the yeast fitness turned out to be 0.631.

C11G C27U A36U A37U G41C A43C C49G C62G: the yeast fitness worked out at 0.604.

Take C11G A36C: the yeast fitness was not above 0.5.

As to C11A G56A C66G, the yeast fitness worked out at 0.533.

With C11A U59C C66U A70C, the yeast fitness was not above 0.5.

Take C11A U16C C31U A69U: the yeast fitness was not above 0.5.

Regarding C11G C24U U28C C66G, the yeast fitness was not above 0.5.

On to C11G A15G C22A U26A A40U U54C C62A, for which the yeast fitness was not above 0.5.

As to C11G C30A A42C C61A, the yeast fitness is not above 0.5.

In the case of C11A G39A C62A, the yeast fitness is not above 0.5.

Regarding C11G C27A C34G, the yeast fitness was not above 0.5.

Regarding C11A G67U, the yeast fitness was 0.584.

For C11G C29U C34U, the yeast fitness is 0.506.

C11G A14U A36U G38C: the yeast fitness stood at 0.553.

C11G G12C G23C A40G: the yeast fitness was not above 0.5.

C11A G17A C33U A70C: the yeast fitness was not above 0.5.

For C11A G25C C34G C46A A70G, the yeast fitness was not above 0.5.

As for C11G C24U U28C G51A, the yeast fitness was not above 0.5.

With C11G G12A C31G, the yeast fitness was not above 0.5.

As to C11G A45G C49U C55A A70U, the yeast fitness is not above 0.5.

Turning to C11A U19C C24G C30U C31U C61U G67C, the yeast fitness was not above 0.5.

C11A G25C C29U A57G: the yeast fitness was not above 0.5.

C11G A65C C66G: the yeast fitness is not above 0.5.

With C11A U32C A70C, the yeast fitness was found to be 0.549.

Consider C11G A36U A42G A43C, for which the yeast fitness amounted to 0.527.

In the case of C11G C27U U47A G52C, the yeast fitness is not above 0.5.

Consider C11G A36C G41A C66U, for which the yeast fitness is not above 0.5.

As to C11A U16C G18C C61A G67A, the yeast fitness is not above 0.5.

As for C11A U19G A36G U54C C66U A69C, the yeast fitness was not above 0.5.

For C11A U13C G23C U32G C34A, the yeast fitness is not above 0.5.

Consider C11G C30G C33A C66U, for which the yeast fitness was not above 0.5.

For C11G C46G A57U, the yeast fitness amounted to 0.624.

For the variant C11A G52C, the yeast fitness came out at 0.596.

As to C11G C29G U32G G38A U53C, the yeast fitness was not above 0.5.

For the variant C11G C27A A57C C62U, the yeast fitness is not above 0.5.

For the variant C11G A36C G52C G56A, the yeast fitness is not above 0.5.

For the variant C11G A15G C22A U26A A40U C62A, the yeast fitness stood at 0.638.

Take C11G C46U: the yeast fitness worked out at 0.752.

As to C11G C62U G63A, the yeast fitness is not above 0.5.

For C11A U28A C61G C62G, the yeast fitness is 0.556.

Turning to C11G A45U U64C, the yeast fitness was not above 0.5.

On to C11G A14G A20U C27G C29U C62U, for which the yeast fitness was not above 0.5.

Regarding C11A G23C C49G, the yeast fitness is not above 0.5.

Consider C11A G50C C61A A69G, for which the yeast fitness is not above 0.5.

Consider C11G A14U G48C, for which the yeast fitness is 0.58.

Take C11G A20U C29A C30U C46G: the yeast fitness is not above 0.5.

As to C11G A15U A36U C66U, the yeast fitness is not above 0.5.

Consider C11G A45C, for which the yeast fitness was found to be 0.59.

For the variant C11G A45U, the yeast fitness stood at 0.666.

For the variant C11G A15C A70C, the yeast fitness was not above 0.5.

With C11G A14C A37C G44C C61G G63C, the yeast fitness was not above 0.5.

With C11G A21U, the yeast fitness turned out to be 0.536.

In the case of C11G C22G C27G C62U, the yeast fitness turned out to be 0.578.

For C11G A21U U26C, the yeast fitness is not above 0.5.

C11G A42C U47A G63C A69C: the yeast fitness was not above 0.5.

For the variant C11A U16C A21G, the yeast fitness was not above 0.5.

As to C11G A36C G56A A69U, the yeast fitness is not above 0.5.

Regarding C11A G51A, the yeast fitness was found to be 0.618.

As for C11G A20G C49G, the yeast fitness is not above 0.5.

As to C11G C29G C33U C46A C49G G68C, the yeast fitness is not above 0.5.

With C11G A15C G17A G18C, the yeast fitness is not above 0.5.

On to C11G C29A U54A A57U, for which the yeast fitness is not above 0.5.

For the variant C11G A20U C24A G25C A70G, the yeast fitness was not above 0.5.

Regarding C11G A14C A42U G51C C60U, the yeast fitness is not above 0.5.

Take C11G A36C C46G C60G: the yeast fitness turned out to be 0.68.

Regarding C11G C49U G50A C61U, the yeast fitness is not above 0.5.

As for C11G C27U A36U G48C C49U, the yeast fitness worked out at 0.717.

With C11A U47G, the yeast fitness came out at 0.542.

Regarding C11G A20C C24U A36C U47A, the yeast fitness was 0.61.

Consider C11G C24G U54C G67C, for which the yeast fitness is not above 0.5.

As for C11A U59C C61A C62U, the yeast fitness was not above 0.5.

Regarding C11A G18A A36G A42C C66U, the yeast fitness came to 0.658.
